Bioassay records from PubChem BioAssay.
SIRT5 inh: sirtuin-5 (human) deacylase inhibition; Purified SirT5, succinyl-peptide AMC, trypsin-coupled fluorescence; AID 652115; Q9NXA8; 330,000 compounds, 1.1% hits; inhibition, % at 15 µM; in the data active means inhibition above about 15%; inconclusive means no clear call, values can overlap the other calls
PglD inh: PglD (C. jejuni) enzyme inhibition; purified PglD enzyme, DTNB colorimetric CoA detection; 360,000 compounds, 0.098% hits; inhibition, % at 12.5 µM; AID 602405; in the data active means inhibition above about 16%, passing the limit was not always enough; inconclusive means no clear call, values can overlap the other calls
DENV2 CPE: inhibitors of DENV2 cytopathic effect | AID 651640 | CPE inhibition, % at 9.99 µM | 350,000 compounds, 1.7% hits | DENV2-infected cells, cytopathic effect rescue, plate reader; in the data active means CPE inhibition above about 20%, passing the limit was not always enough; inconclusive means no clear call, values can overlap the other calls; tested in BHK-21 cells
E-sel inducer: E-selectin induction on HUVECs; AID 686992; 260,000 compounds, 0.37% hits; P16581; activation, % at 7.58 µM; HUVEC E-selectin immunofluorescence imaging; normalized: neutral wells 0, TNF-alpha wells 100;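 active means mean E-selectin-positive cell signal at least 10% of the positive control, reached in at least 60% of replicates, without over 20% cell loss; inconclusive means no rule given, readout overlaps actives, possibly toxicity-flagged; inactive means the rest, including those meeting only one limit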
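Material: HUVEC primary endothelial cells; Amount: 3,000 cells per well; Dosing: single concentration; Medium: EGM-2 growth medium on 0.1% gelatin-coated wells; Read-out basis: percent E-selectin-positive cells; Signal: immunofluorescence imaging; Control set: TNF-alpha, DMSO.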
ERAP1 inh: blocks human ERAP1 aminopeptidase activity; Q9NZ08; recombinant ERAP1, Leu-AMC fluorescence, 60 min; inhibition, % at 10.7 µM; 340,000 compounds, 0.15% hits; AID 652197;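 active means mean replicate inhibition of at least 30%, or all replicates individually reaching that 30% level; inactive means mean below 30% and not every replicate reaching it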
Target sequence (Q9NZ08 whole entry, looked up): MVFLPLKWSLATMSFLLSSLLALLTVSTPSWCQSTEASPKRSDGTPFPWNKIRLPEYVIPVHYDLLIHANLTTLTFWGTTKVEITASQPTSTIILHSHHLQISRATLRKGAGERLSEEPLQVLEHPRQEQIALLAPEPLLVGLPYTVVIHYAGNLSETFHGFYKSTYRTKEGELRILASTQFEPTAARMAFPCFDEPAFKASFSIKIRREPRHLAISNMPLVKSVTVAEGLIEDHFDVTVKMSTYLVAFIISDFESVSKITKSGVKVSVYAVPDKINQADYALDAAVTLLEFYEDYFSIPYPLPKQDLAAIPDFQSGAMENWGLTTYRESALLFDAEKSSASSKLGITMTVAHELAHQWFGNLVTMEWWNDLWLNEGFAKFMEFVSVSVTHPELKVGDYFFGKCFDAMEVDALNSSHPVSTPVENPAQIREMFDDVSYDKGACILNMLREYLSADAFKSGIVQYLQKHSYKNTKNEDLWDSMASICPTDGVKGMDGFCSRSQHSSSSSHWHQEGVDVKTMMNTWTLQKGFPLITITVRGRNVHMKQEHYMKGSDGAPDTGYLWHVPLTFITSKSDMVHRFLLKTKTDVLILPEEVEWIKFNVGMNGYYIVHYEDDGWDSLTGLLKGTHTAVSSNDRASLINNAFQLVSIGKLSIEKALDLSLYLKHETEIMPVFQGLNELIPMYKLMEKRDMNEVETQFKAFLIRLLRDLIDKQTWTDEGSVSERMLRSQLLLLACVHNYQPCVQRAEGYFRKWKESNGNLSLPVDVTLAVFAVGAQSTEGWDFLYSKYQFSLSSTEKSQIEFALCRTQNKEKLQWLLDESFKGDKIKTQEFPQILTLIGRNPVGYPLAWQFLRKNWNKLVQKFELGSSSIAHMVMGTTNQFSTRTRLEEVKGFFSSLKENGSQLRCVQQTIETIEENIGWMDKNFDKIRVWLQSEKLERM
Numbers stand for hits; 0 = inactive; ? = inconclusive; - = not tested or not shown. Shown are actives, neighbours in structure and some others; about 2.5% of the full set was active somewhere.

SMILES	SIRT5 inh	PglD inh	DENV2 CPE	E-sel inducer	ERAP1 inh
CC(C)C(C(=O)NCc1ccco1)N(Cc1ccco1)C(=O)CNS(=O)(=O)c1ccc(F)cc1 (stereo not drawn)	0	0	0	-	0
C/C=C/c1ccc2c(c1)O[C@H](CN(C)Cc1cccc(F)c1)[C@@H](C)CN([C@@H](C)CO)S2(=O)=O	17.4	0	0	0	0
O=C([C@H]1[C@H](CO)[C@H]2Cn3c(cccc3=O)[C@@H]1N2CC1CCCC1)N1CCOCC1	0	-	23	0	0
OCC[C@H]1C[C@H](O)[C@@H](O)[C@@]2(Cc3ccccc3CCO2)O1	0	0	?	0	0
CC(C)NC(=O)Nc1ccc2c(c1)CC(=O)N([C@H](C)CO)C[C@H](C)[C@@H](CN(C)Cc1ccc(Oc3ccccc3)cc1)O2	0	0	0	37	0
CCCC#Cc1ccc2c(c1)O[C@@H](CN(C)CC1CCOCC1)[C@H](C)CN([C@H](C)CO)S2(=O)=O	24	0	0	0	0
O=C(Cn1nc(-c2ccccc2)nc1-c1ccccc1)N1CCOCC1	-	0	-	-	-
COc1ccc(NC(=O)Nc2ccc3c(c2)OC[C@H](C)NC[C@@H](C)[C@H](OC)CN(C)C3=O)cc1	0	0	0	0	0
C[C@@H]1CN([C@H](C)CO)C(=O)c2cc(N(C)C)ccc2O[C@@H](C)CCCCO[C@@H]1CN(C)C(=O)CCC(F)(F)F	0	0	106	0	0
CNC[C@@H]1Oc2c(NS(=O)(=O)c3cccs3)cccc2C(=O)N([C@@H](C)CO)C[C@H]1C	0	0	0	0	0
Cc1cc(/C=C2/NC(=O)N(Cc3ccccc3F)C2=O)c(C)n1C(C)C	112	-	0	0	0
O=C(C1CC1)N1CCCCN2[C@H](CO)[C@@H](c3ccc(C#CC4CCCC4)cc3)[C@@H]2C1	0	0	0	0	0
Cc1ccn2c(NC3CCCCC3)c(-c3cccc(SC4CCCCC4)c3)nc2c1	0	0	?	0	0
COc1ccc(-c2noc3c2-c2nc(-c4ccccc4)sc2CC3)cc1	0	0	0	0	0
CC(C)OCCCNC(=O)Cc1ccc(F)cc1	0	0	0	-	0
CO[C@@H]1CN(C)C(=O)c2ccc(NC(=O)c3ccccc3)cc2OC[C@H](C)N(C(=O)C2CC2)C[C@@H]1C	-	0	-	0	-
O=C(NCCCCNC(=O)c1cccnc1Cl)c1cccnc1Cl	0	0	68.7	0	0
CCC(=O)N1CC2(C1)[C@H](c1ccccc1)[C@H](CO)N2Cc1ccccc1OC	23	-	0	0	0
Nc1nc2c(ncn2[C@@H]2O[C@H](CNCc3ccccc3)[C@@H](O)[C@H]2O)c(=O)[nH]1	0	0	0	0	0
CN(C)CC(=O)N1[C@H](CO)[C@@H](c2ccc(C#CC3CCCC3)cc2)[C@@H]1C#N	0	0	34	0	0
C[C@@H]1CN([C@H](C)CO)C(=O)c2cc(C#C[C@@H](C)O)cnc2O[C@H]1CN(C)Cc1ccc(-c2ccccc2)cc1	0	0	0	0	0
CC(C)C#Cc1cnc2c(c1)C(=O)N([C@@H](C)CO)C[C@@H](C)[C@H](CN(C)Cc1ccccn1)O2	21	-	0	0	0
O=C(Nc1ccc(N2CCCC2)c(Cl)c1)c1cccs1	67.1	-	0	-	0
COc1ccccc1-c1ccc2c(c1)O[C@@H](CN(C)S(=O)(=O)c1ccc(F)cc1)[C@@H](C)CN([C@H](C)CO)S2(=O)=O	20	0	0	0	0
O=C(Cc1cccc(NC(=O)C2CCN(C(=O)C3CCCC3)CC2)c1)Nc1cccc(C(=O)N2CCCCC2)c1	0	0	43.2	0	-
SMILES	SIRT5 inh	PglD inh	DENV2 CPE	E-sel inducer	ERAP1 inh
O=C(NN=C1CCCC1)c1cc(Cl)cc(Cl)c1O	0	0	0	-	0
O=C(CN1CCOCC1)N1CC[C@H]2[C@H](CO)Nc3ccc(-c4ccc(F)cc4)cc3[C@H]21	34	0	0	0	0
N#Cc1c(N)[nH]c(C(=O)c2ccccc2)c1-c1ccc(Br)cc1	0	-	57	0	0
C[C@H](CO)N1C[C@H](C)[C@H](CN(C)C(=O)Nc2ccc(C(F)(F)F)cc2)OCCCC[C@H](C)Oc2ccc(NS(=O)(=O)c3ccc(Cl)cc3)cc2C1=O	40	0	0	0	0
COCCCn1c(=N)c(C(N)=S)cc2c(=O)n3cccc(C)c3nc21	0	0	0	-	0
Cc1ccc(S(=O)(=O)N2CC[C@H]3[C@H](CO)Nc4ccc(-c5ccccc5F)cc4[C@H]32)cc1	0	0	0	0	0
COc1ccccc1Nc1nc(NCCO)nc(N2CCCC2)n1	0	0	0	0	0
CC[C@]12c3[nH]c4cc(CCC(=O)N(C)C)ccc4c3CCN1C(=O)[C@@H](CC(=O)NCc1ccco1)C[C@@H]2C(=O)N1CCN(C(=O)C2CC2)CC1	0	0	25.1	0	0
COc1ccccc1Nc1nc(NCCCCO)nc(N2CCCC2)n1	-	0	86	0	0
COc1ccc(NC(=O)N(C)C[C@@H]2OCCCC[C@@H](C)Oc3ccc(NC(=O)Nc4ccc5c(c4)OCO5)cc3C(=O)N([C@H](C)CO)C[C@H]2C)cc1	15.2	0	0	0	0
O=C(NCc1ccccc1)C(c1cccnc1)N(C(=O)c1ccccn1)c1cccc(F)c1 (stereo not drawn)	0	0	0	-	0
COc1ccccc1CN1[C@H](CO)[C@@H](c2ccccc2)C12CN(C(C)=O)C2	0	-	0	0	0
O=C(c1cccc(Cl)c1)N1CCC2(CC1)NCCc1[nH]cnc12	0	0	27	-	0
CCCc1cc(C(N)=S)ccn1	0	0	0	0	0
COc1ccc(CN(C)C[C@H]2Oc3ccc(NS(=O)(=O)c4ccccc4)cc3C(=O)N([C@H](C)CO)C[C@H]2C)cc1	0	0	0	0	0
